In ChEMBL document CHEMBL4007473, “Discovery of Potent and Orally Bioavailable GPR40 Full Agonists Bearing Thiophen-2-ylpropanoic Acid Scaffold” (J Med Chem, 2017):
pEC50: −log10 of the molar value. The source made the active and inactive calls. The rule behind the calls is not given here.

What was measured:
[1] = molecular target: Free fatty acid receptor 1 (Mus musculus) (UniProt Q76JU9); assay: Agonist activity at GPR40 in mouse MIN6 cells assessed as increase in 25 mM glucose-stimulated insulin secretion at 10 uM after 1 hr by ELISA; type: cell-based
Method in brief: (§1)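 MIN6 cells pre-incubated 2 h at 37 ℃ in KRBH buffer with 0.1% BSA, then stimulated 1 h at 37 ℃ with 2 mM or 25 mM glucose, alone or with test agents. Insulin secreted into supernatant quantified by ELISA; mean ± SD of four independent experiments, compared with DMSO.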

[2] = Half life in Sprague-Dawley rat plasma at 10 mg/kg administered via oral gavage by LC/MS analysis; type: ADME, organism-based
Method in brief: (§2)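 Male SD rats (200 ± 20 g), acclimated 7 days, fasted overnight with water; n = 4 per route, 10 mg/kg by oral gavage or 1 mg/kg iv via tail vein. Plasma separated by centrifugation and stored at -80 ℃; drug measured by ESI triple-quadrupole LC-MS. Parameters from non-compartmental analysis, reported as mean ± SD. F = (AUCpo/Dosepo)/(AUCiv/Doseiv) × 100%.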

[3] = Mean residence time (last) in Sprague-Dawley rat plasma at 1 mg/kg, iv by LC/MS analysis; type: ADME, organism-based; method in brief: as §2
[4] = molecular target: Free fatty acid receptor 1 (Mus musculus) (UniProt Q76JU9); assay: Agonist activity at GPR40 in mouse MIN6 cells assessed as increase in 2 mM glucose-stimulated insulin secretion at 0.1 to 3 uM after 1 hr by ELISA; type: cell-based; method in brief: as §1
[5] = AUC (0 to t) in Sprague-Dawley rat plasma at 1 mg/kg, iv by LC/MS analysis; type: ADME, organism-based; method in brief: as §2
[6] = molecular target: T1, Peroxisome proliferator-activated receptor gamma (Homo sapiens, UniProt P37231); assay: Agonist activity at PPARgamma (unknown origin) expressed in HEK293T cells by luciferase reporter gene assay; type: cell-based
T1 sequence (P37231 whole entry): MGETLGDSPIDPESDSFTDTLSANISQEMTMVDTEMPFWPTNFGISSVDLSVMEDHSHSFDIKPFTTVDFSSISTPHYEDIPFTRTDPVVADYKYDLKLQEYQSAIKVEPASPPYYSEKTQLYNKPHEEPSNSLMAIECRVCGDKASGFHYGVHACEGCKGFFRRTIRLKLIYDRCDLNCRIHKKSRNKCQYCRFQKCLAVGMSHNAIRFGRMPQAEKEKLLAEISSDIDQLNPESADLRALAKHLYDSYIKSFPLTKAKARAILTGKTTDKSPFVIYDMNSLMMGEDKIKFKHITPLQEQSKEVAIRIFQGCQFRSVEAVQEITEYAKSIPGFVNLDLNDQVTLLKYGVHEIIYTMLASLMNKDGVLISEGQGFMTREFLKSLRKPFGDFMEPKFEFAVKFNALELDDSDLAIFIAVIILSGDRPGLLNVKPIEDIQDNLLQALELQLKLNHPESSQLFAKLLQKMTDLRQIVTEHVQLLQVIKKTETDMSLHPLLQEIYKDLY

[7] = Oral bioavailability in Sprague-Dawley rat plasma at 10 mg/kg administered via gavage by LC/MS analysis; type: ADME, organism-based; method in brief: as §2
[8] = Half life in Sprague-Dawley rat plasma at 1 mg/kg, iv by LC/MS analysis; type: ADME, organism-based; method in brief: as §2
[9] = AUC (0 to t) in Sprague-Dawley rat plasma at 10 mg/kg administered via oral gavage by LC/MS analysis; type: ADME, organism-based; method in brief: as §2
[10] = Tmax in Sprague-Dawley rat plasma at 10 mg/kg administered via oral gavage by LC/MS analysis; type: ADME, organism-based; method in brief: as §2
[11] = Inhibition of hepatobiliary transporter in Sprague-Dawley rat sandwich-cultured rat hepatocytes assessed as decrease in d8-TCA by measuring biliary excretion index at 1 to 25 uM incubated for 15 mins followed by d8-TCA addition measured after 15 mins by LC-MS/MS analysis; type: ADME; settings: 0.25 h
Method in brief: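 Sandwich-cultured hepatocytes from male SD rats exposed to compound 15 min in standard HBSS. Cells rinsed and pre-incubated 15 min at 37 ℃ in standard or Ca2+-free HBSS, then incubated 15 min with compound plus 1 µM d8-TCA. Washed with ice-cold PBS; cellular d8-TCA measured by LC-MS/MS. BEI = (A_HBSS – A_Ca-free)/A_HBSS × 100%.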

[12] = molecular target: T2, Free fatty acid receptor 1 (Homo sapiens, UniProt O14842); assay: Agonist activity at human GPR40 expressed in HEK293T cells transfected with 5 ug of GPR40 expression plasmid assessed as increase in intracellular Ca2+ flux by Fluo 4-AM dye based assay; type: functional, cell-based; settings: HEK-293T
Method in brief: (§3)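 Plasmid titration: HEK293T cells transiently transfected with 5 μg or 0.05 μg hGPR40 expression plasmid, plated on poly-D-lysine and held 24 h. Loaded with Fluo 4-AM (3 μM) and probenecid (2.5 mM) in HBSS/0.1% BSA for 90 min, washed, equilibrated 10 min. Ca2+ response measured as change in 585/525 ratio after compound addition; mean ± SD of three experiments.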

[13] = Mean residence time (last) in Sprague-Dawley rat plasma at 10 mg/kg administered via oral gavage by LC/MS analysis; type: ADME, organism-based; method in brief: as §2
[14] = Cmax in Sprague-Dawley rat plasma at 1 mg/kg, iv by LC/MS analysis; type: ADME, organism-based; design: dose 1 mg/kg, route intravenous; method in brief: as §2
[15] = molecular target: T3, Free fatty acid receptor 4 (Homo sapiens, UniProt Q5NUL3); assay: Agonist activity at human GPR120 expressed in CHO cells assessed as increase in intracellular Ca2+ flux by Fluo 4-AM dye based assay; type: functional, cell-based
T3 sequence (Q5NUL3 whole entry): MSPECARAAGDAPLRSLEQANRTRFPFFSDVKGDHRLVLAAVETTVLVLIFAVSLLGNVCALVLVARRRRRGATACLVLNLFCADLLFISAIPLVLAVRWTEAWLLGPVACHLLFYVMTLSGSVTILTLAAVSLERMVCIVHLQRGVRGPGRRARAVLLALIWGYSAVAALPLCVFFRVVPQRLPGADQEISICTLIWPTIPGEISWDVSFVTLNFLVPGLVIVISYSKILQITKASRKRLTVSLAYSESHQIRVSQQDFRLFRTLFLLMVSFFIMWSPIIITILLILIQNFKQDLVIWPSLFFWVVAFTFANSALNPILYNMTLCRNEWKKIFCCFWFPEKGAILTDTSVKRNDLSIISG
Method in brief: (§4)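 CHO cells stably expressing hGPR40 or hGPR120, seeded and incubated overnight at 37 ℃, 5% CO2. Loaded 90 min with Fluo 4-AM (3 μM) and probenecid (2.5 mM) in HBSS/0.1% BSA, washed, equilibrated 10 min. Ca2+ read as change in 585/525 ratio before and after compound addition; EC50 and Emax fitted from curves, Emax relative to reference agonist 4; mean ± SD, three independent experiments.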

[16] = molecular target: T2, Free fatty acid receptor 1; assay: Agonist activity at human GPR40 expressed in CHO cells assessed as increase in intracellular Ca2+ flux by Fluo 4-AM dye based assay; type: functional, cell-based
[17] = molecular target: T2, Free fatty acid receptor 1; assay: Agonist activity at human GPR40 expressed in CHO cells assessed as increase in intracellular Ca2+ flux by Fluo 4-AM dye based assay relative to 3-(4-((2',6'-dimethylbiphenyl-3-yl)methoxy)phenyl)propanoic acid; type: functional, cell-based; method in brief: as §4
[18] = molecular target: T2, Free fatty acid receptor 1; assay: Agonist activity at human GPR40 expressed in HEK293T cells transfected with 0.05 ug of GPR40 expression plasmid assessed as increase in intracellular Ca2+ flux by Fluo 4-AM dye based assay; type: functional, cell-based; settings: HEK-293T; method in brief: as §3
Mus musculus = assay: Antidiabetic activity in ICR mouse assessed as decrease in blood glucose AUC at 10 to 20 mg/kg, po administered 30 mins prior to glucose challenge measured 120 mins post dose by OGTT; type: functional, organism-based
Method in brief: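 Six-week-old male ICR mice fasted 16 h, n = 10 per group, dosed orally in 0.5% methylcellulose/20% PEG400 (10 or 20 mg/kg). Oral glucose load 2.5 g/kg by gavage 30 min later. Tail-vein glucose read at -30, 0, 30, 60, 90 and 120 min; AUC0-120 min computed and compared with vehicle.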

[19] = molecular target: Free fatty acid receptor 1 (Mus musculus) (UniProt Q76JU9); assay: Agonist activity at GPR40 in mouse MIN6 cells assessed as increase in 25 mM glucose-stimulated insulin secretion at 300 nM after 1 hr by ELISA; type: cell-based; method in brief: as §1
[20] = Cmax in Sprague-Dawley rat plasma at 10 mg/kg administered via oral gavage by LC/MS analysis; type: ADME, organism-based; design: dose 10 mg/kg, route oral; method in brief: as §2

Chain of Free fatty acid receptor 1 (Mus musculus) (Q76JU9 whole entry): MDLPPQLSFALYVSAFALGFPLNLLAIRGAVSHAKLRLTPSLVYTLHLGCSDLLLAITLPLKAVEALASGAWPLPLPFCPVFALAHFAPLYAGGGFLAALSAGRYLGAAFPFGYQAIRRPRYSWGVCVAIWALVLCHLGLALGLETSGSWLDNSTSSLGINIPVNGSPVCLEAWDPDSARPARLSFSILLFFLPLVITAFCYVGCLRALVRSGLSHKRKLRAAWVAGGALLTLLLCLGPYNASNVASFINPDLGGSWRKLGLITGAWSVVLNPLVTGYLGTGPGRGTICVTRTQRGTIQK
T2 sequence (O14842 whole entry): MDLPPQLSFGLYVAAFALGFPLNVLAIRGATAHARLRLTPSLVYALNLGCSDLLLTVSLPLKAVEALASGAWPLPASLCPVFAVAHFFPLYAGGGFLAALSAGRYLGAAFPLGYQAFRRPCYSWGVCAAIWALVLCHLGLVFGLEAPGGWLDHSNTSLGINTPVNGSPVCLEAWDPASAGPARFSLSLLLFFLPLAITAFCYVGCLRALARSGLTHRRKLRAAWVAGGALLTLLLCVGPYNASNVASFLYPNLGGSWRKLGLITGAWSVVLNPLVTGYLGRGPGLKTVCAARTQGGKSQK

CC#C[C@@H](CC(=O)O)c1ccc(OCc2cccc(-c3c(C)cc(OCCCS(C)(=O)=O)cc3C)c2)s1
Activity [1]: Active | half-life [2]: 3.9 h | MRT last [3]: 3.2 h | Activity [4]: inactive | AUC(0-t) [5]: 3320 ng·h/mL | pEC50 [6]: < 5.00 | bioavailability [7]: 13.3% | half-life [8]: 3.8 h | AUC(0-t) [9]: 4420 ng·h/mL | Tmax [10]: 1 h | Activity [11]: Not Active | Activity [12]: Active | MRT last [13]: 5 h | Cmax [14]: 2180 ng/mL | pEC50 [15]: < 5.00 | pEC50 [16]: 7.09 | Emax [17]: 244% | Activity [18]: Active | Activity (Mus musculus): Active | Activity [19]: Active | Cmax [20]: 834 ng/mL
